Data as given in ChEMBL document CHEMBL4229530, “5-Adamantan thiadiazole-based thiazolidinones as antimicrobial agents. Design, synthesis, molecular docking and evaluation” (2018).
Converted amounts (≈) assume the structure as drawn.

Legend:
Pseudomonas aeruginosa [1] = test: Antibacterial activity against drug-resistant Pseudomonas aeruginosa after 24 hrs by INT dye based microdilution assay; format: functional
Outline: (§1)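 Broth microdilution in tryptic soy broth. Overnight culture adjusted to 1×10^5 CFU/mL, giving 1.0×10^4 CFU per well. Compounds dissolved in 5% DMSO and tested at 0.001-1.0 mg/ml. Plates incubated 24 h at 37°C. INT (0.2 mg/mL) then added, with 30 min at 37°C. Duplicate, repeated three times.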

Listeria monocytogenes = test: Antibacterial activity against Listeria monocytogenes NCTC 7973 after 24 hrs by INT dye based microdilution assay; format: functional; settings: NCTC 7973, 24 h
Outline: (§2)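 Broth microdilution in tryptic soy broth: overnight bacterial culture adjusted to 1×10^5 CFU/mL, 1.0×10^4 CFU per well; compounds dissolved in 5% DMSO, tested at 0.001-1.0 mg/ml; 24 h at 37°C. Streptomycin and ampicillin as positive controls, 5% DMSO as negative control; duplicate, repeated three times.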

Staphylococcus aureus [2] = test: Antibacterial activity against Staphylococcus aureus ATCC 6538 after 24 hrs by INT dye based microdilution assay; format: functional; settings: ATCC 6538, 24 h; outline: as §2
Aspergillus ochraceus = test: Antifungal activity against Aspergillus ochraceus ATCC 12066 after 72 hrs by serial dilution assay; format: functional; settings: ATCC 12066, 72 h
Outline: (§3)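 Modified microdilution: fungal spores washed off malt agar with sterile 0.85% saline plus 0.1% Tween 80, adjusted to about 1.0×10^5 per 100 µL well. Compounds in 5% DMSO (0.001-1.0 mg/ml) in malt broth; 72 h at 28°C on rotary shaker (160 rpm). MIC is lowest concentration without visible growth under binocular microscope. Bifonazole and ketoconazole controls (1-3500 µg/mL); three independent experiments in duplicate.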

Bacillus cereus = test: Antibacterial activity against Bacillus cereus after 24 hrs by INT dye based microdilution assay; format: functional; outline: as §2
Micrococcus flavus = test: Antibacterial activity against Micrococcus flavus ATCC 10240 after 24 hrs by INT dye based microdilution assay; format: functional; settings: ATCC 10240, 24 h; outline: as §2
Escherichia coli [3] = test: Antibacterial activity against drug-resistant Escherichia coli after 24 hrs by INT dye based microdilution assay; format: functional; outline: as §1
Penicillium ochrochloron = test: Antifungal activity against Penicillium ochrochloron ATCC 9112 after 72 hrs by serial dilution assay; format: functional; settings: ATCC 9112, 72 h; outline: as §3
Salmonella typhimurium = test: Antibacterial activity against Salmonella typhimurium ATCC 13311 after 24 hrs by INT dye based microdilution assay; format: functional, Salmonella enterica subsp. enterica serovar Typhimurium; settings: Salmonella enterica, ATCC 13311, 24 h; outline: as §2
Escherichia coli [4] = test: Antibacterial activity against Escherichia coli ATCC 35210 after 24 hrs by INT dye based microdilution assay; format: functional; settings: ATCC 35210, 24 h; outline: as §2
Talaromyces funiculosus = test: Antifungal activity against Penicillium funiculosum ATCC 36839 after 72 hrs by serial dilution assay; format: functional; settings: ATCC 36839, 72 h; outline: as §3
Aspergillus versicolor = test: Antifungal activity against Aspergillus versicolor ATCC 11730 after 72 hrs by serial dilution assay; format: functional; settings: ATCC 11730, 72 h; outline: as §3
Penicillium verrucosum = test: Antifungal activity against Penicillium cyclopium var verucosum after 72 hrs by serial dilution assay; format: functional; outline: as §3
Trichoderma viride = test: Antifungal activity against Trichoderma viride IAM 5061 after 72 hrs by serial dilution assay; format: functional; settings: IAM 5061, 72 h; outline: as §3
Staphylococcus aureus [5] = test: Antibacterial activity against methicillin-resistant Staphylococcus aureus after 24 hrs by INT dye based microdilution assay; format: functional; outline: as §1
Pseudomonas aeruginosa [6] = test: Antibacterial activity against Pseudomonas aeruginosa ATCC 27853 after 24 hrs by INT dye based microdilution assay; format: functional; settings: ATCC 27853, 24 h; outline: as §2
Aspergillus niger = test: Antifungal activity against Aspergillus niger ATCC 6275 after 72 hrs by serial dilution assay; format: functional; settings: ATCC 6275, 72 h; outline: as §3
Aspergillus fumigatus = test: Antifungal activity against Aspergillus fumigatus isolate 1022 after 72 hrs by serial dilution assay; format: functional; settings: isolate 1022, 72 h; outline: as §3
Enterobacter cloacae = test: Antibacterial activity against Enterobacter cloacae after 24 hrs by INT dye based microdilution assay; format: functional; outline: as §2
Candida albicans = test: Antifungal activity against Candida albicans after 72 hrs by serial dilution assay; format: functional; outline: as §3

SMILES	MIC (Pseudomonas aeruginosa [1])	MIC (Listeria monocytogenes)	MIC (Staphylococcus aureus [2])	MIC (Aspergillus ochraceus)	MIC (Bacillus cereus)	MIC (Micrococcus flavus)	MIC (Escherichia coli [3])	MIC (Penicillium ochrochloron)	MIC (Salmonella typhimurium)	MIC (Escherichia coli [4])	MIC (Talaromyces funiculosus)	MIC (Aspergillus versicolor)	MIC (Penicillium verrucosum)	MIC (Trichoderma viride)	MIC (Staphylococcus aureus [5])	MIC (Pseudomonas aeruginosa [6])	MIC (Aspergillus niger)	MIC (Aspergillus fumigatus)	MIC (Enterobacter cloacae)	MIC (Candida albicans)
O=C1N/C(=N\c2nnc(C34CC5CC(CC(C5)C3)C4)s2)S/C1=C/c1ccccc1[N+](=O)[O-]	175 µM (≈ 81.8 µg/mL)	32.2 µM (≈ 15.1 µg/mL)	0.0322 µM (≈ 0.0151 µg/mL)	321 µM (≈ 150 µg/mL)	32.2 µM (≈ 15.1 µg/mL)	32.2 µM (≈ 15.1 µg/mL)	0.175 µM (≈ 0.0818 µg/mL)	321 µM (≈ 150 µg/mL)	32.2 µM (≈ 15.1 µg/mL)	0.0322 µM (≈ 0.0151 µg/mL)	482 µM (≈ 225 µg/mL)	321 µM (≈ 150 µg/mL)	0.321 µM (≈ 0.15 µg/mL)	321 µM (≈ 150 µg/mL)	0.175 µM (≈ 0.0818 µg/mL)	32.2 µM (≈ 15.1 µg/mL)	482 µM (≈ 225 µg/mL)	321 µM (≈ 150 µg/mL)	32.2 µM (≈ 15.1 µg/mL)	
O=C1N/C(=N\c2nnc(C34CC5CC(CC(C5)C3)C4)s2)S/C1=C/c1cccc(Cl)c1Cl	183 µM (≈ 90 µg/mL)	244 µM (≈ 120 µg/mL)	0.244 µM (≈ 0.12 µg/mL)	163 µM (≈ 80.1 µg/mL)	244 µM (≈ 120 µg/mL)	244 µM (≈ 120 µg/mL)	0.183 µM (≈ 0.09 µg/mL)	163 µM (≈ 80.1 µg/mL)	122 µM (≈ 60 µg/mL)	0.244 µM (≈ 0.12 µg/mL)	326 µM (≈ 160 µg/mL)	163 µM (≈ 80.1 µg/mL)	0.163 µM (≈ 0.0801 µg/mL)	163 µM (≈ 80.1 µg/mL)	0.183 µM (≈ 0.09 µg/mL)	122 µM (≈ 60 µg/mL)	163 µM (≈ 80.1 µg/mL)	163 µM (≈ 80.1 µg/mL)	244 µM (≈ 120 µg/mL)	
O=C1N/C(=N\c2nnc(C34CC5CC(CC(C5)C3)C4)s2)S/C1=C/c1c(Cl)cccc1Cl	61.1 µM (≈ 30 µg/mL)	21.4 µM (≈ 10.5 µg/mL)	0.0407 µM (≈ 0.02 µg/mL)	92 µM (≈ 45.2 µg/mL)	40.7 µM (≈ 20 µg/mL)	40.7 µM (≈ 20 µg/mL)	0.0305 µM (≈ 0.015 µg/mL)	61 µM (≈ 30 µg/mL)	40.7 µM (≈ 20 µg/mL)	0.0407 µM (≈ 0.02 µg/mL)	61 µM (≈ 30 µg/mL)	61 µM (≈ 30 µg/mL)	0.122 µM (≈ 0.06 µg/mL)	122 µM (≈ 60 µg/mL)	0.0611 µM (≈ 0.03 µg/mL)	40.7 µM (≈ 20 µg/mL)	61 µM (≈ 30 µg/mL)	61 µM (≈ 30 µg/mL)	21.4 µM (≈ 10.5 µg/mL)	
O=C1N/C(=N\c2nnc(C34CC5CC(CC(C5)C3)C4)s2)S/C1=C/c1ccccc1	47.3 µM (≈ 20 µg/mL)	94.7 µM (≈ 40 µg/mL)	0.0473 µM (≈ 0.02 µg/mL)	47.5 µM (≈ 20.1 µg/mL)	94.7 µM (≈ 40 µg/mL)	94.7 µM (≈ 40 µg/mL)	0.0236 µM (≈ 0.00997 µg/mL)	47.5 µM (≈ 20.1 µg/mL)	23.6 µM (≈ 9.97 µg/mL)	0.0947 µM (≈ 0.04 µg/mL)	47.5 µM (≈ 20.1 µg/mL)	95 µM (≈ 40.1 µg/mL)	0.095 µM (≈ 0.0401 µg/mL)	47.5 µM (≈ 20.1 µg/mL)	0.0473 µM (≈ 0.02 µg/mL)	94.7 µM (≈ 40 µg/mL)	95 µM (≈ 40.1 µg/mL)	47.5 µM (≈ 20.1 µg/mL)	94.7 µM (≈ 40 µg/mL)	
O=C1N/C(=N\c2nnc(C34CC5CC(CC(C5)C3)C4)s2)S/C1=C/c1ccc(F)cc1	295 µM (≈ 130 µg/mL)	295 µM (≈ 130 µg/mL)	0.147 µM (≈ 0.065 µg/mL)	90.9 µM (≈ 40 µg/mL)	295 µM (≈ 130 µg/mL)	295 µM (≈ 130 µg/mL)	0.295 µM (≈ 0.13 µg/mL)	90.9 µM (≈ 40 µg/mL)	295 µM (≈ 130 µg/mL)	0.295 µM (≈ 0.13 µg/mL)	90.9 µM (≈ 40 µg/mL)	90.9 µM (≈ 40 µg/mL)	0.182 µM (≈ 0.0801 µg/mL)	182 µM (≈ 80.2 µg/mL)	0.295 µM (≈ 0.13 µg/mL)	295 µM (≈ 130 µg/mL)	182 µM (≈ 80.2 µg/mL)	90.9 µM (≈ 40 µg/mL)	148 µM (≈ 65 µg/mL)	
O=C1N/C(=N\c2nnc(C34CC5CC(CC(C5)C3)C4)s2)S/C1=C/c1ccc(Br)cc1		250 µM (≈ 125 µg/mL)	0.06 µM (≈ 0.0301 µg/mL)	15.6 µM (≈ 7.82 µg/mL)	14 µM (≈ 7.02 µg/mL)	250 µM (≈ 125 µg/mL)		62.5 µM (≈ 31.3 µg/mL)	14 µM (≈ 7.02 µg/mL)	0.08 µM (≈ 0.0401 µg/mL)	125 µM (≈ 62.7 µg/mL)	62.5 µM (≈ 31.3 µg/mL)		31.2 µM (≈ 15.6 µg/mL)		60 µM (≈ 30.1 µg/mL)	62.5 µM (≈ 31.3 µg/mL)	125 µM (≈ 62.7 µg/mL)	60 µM (≈ 30.1 µg/mL)	200 µM (≈ 100 µg/mL)
O=C1N/C(=N\c2nnc(C34CC5CC(CC(C5)C3)C4)s2)S/C1=C/c1ccc(O)cc1		284 µM (≈ 125 µg/mL)	0.068 µM (≈ 0.0298 µg/mL)	71 µM (≈ 31.1 µg/mL)	34 µM (≈ 14.9 µg/mL)	142 µM (≈ 62.3 µg/mL)		142 µM (≈ 62.3 µg/mL)	34 µM (≈ 14.9 µg/mL)	0.091 µM (≈ 0.0399 µg/mL)	71 µM (≈ 31.1 µg/mL)	71 µM (≈ 31.1 µg/mL)		71 µM (≈ 31.1 µg/mL)		34 µM (≈ 14.9 µg/mL)	142 µM (≈ 62.3 µg/mL)	142 µM (≈ 62.3 µg/mL)	34 µM (≈ 14.9 µg/mL)	284 µM (≈ 125 µg/mL)
